Experimental data pooled from the literature.
Each line is one published result; the experiments were not run side by side.
Target: Maternal embryonic leucine zipper kinase (MELK, Homo sapiens, UniProt Q14680)

Structure (SMILES) | test | setting | remaining binding
COc1ccnn2ncc(-c3ccnc(N(C)C)n3)c12 | binding | 1 µM | 100%
C=CC(=O)N1CCC(C(=O)NCC(=O)N2CCN(c3nc(-c4cnc(N)nc4C(F)F)nc(N4CCOCC4)n3)CC2)CC1 | binding, competition with immobilised ligand | 1 µM | 100%
CCC(=O)N[C@@H]1CC[C@H](C(=O)N(C)c2ccc(-c3nc4ccccc4o3)cc2)C1 | cell-free assay, competition with immobilised ligand | 1 µM | 100%
C[C@H]1CCN(c2nccc(-c3cnn4ncccc34)n2)C1 | binding | 1 µM | 33%
C[C@@H](c1ccc(-n2cnc3c(N)ncnc32)cc1)N1CCc2nn(C)c(Cc3ccccc3)c2C1=O | binding, competition with immobilised ligand | 0.1 µM | 93%
O=C(c1ccc(Nc2nccc(-c3cc4ccccc4s3)n2)cc1)N1CCC(N2CCCC2)CC1 | binding, competition with immobilised ligand | 1 µM | 100%
CCN1CCN(Cc2ccc(C(=O)Nc3ccc(C)c(Oc4ccc5c(c4)CC(=O)N5)c3)cc2C(F)(F)F)CC1 | binding, competition with immobilised ligand | 1 µM | 100%
O=C(c1ccc(Nc2ncc(Cl)c(-c3ccc(Cl)s3)n2)cc1)N1CCC(N2CCCC2)CC1 | binding, competition with immobilised ligand | 1 µM | 54%
CC(=O)N1CCC(c2ccc(C(=O)NC3=NCCN3)cc2C(F)(F)F)CC1 | cell-free assay, competition with immobilised ligand | 1 µM | 100%
COc1ncc2cc3ccccc3nc2c1C#N | cell-free assay, competition with immobilised ligand | 5 µM | 83%
CN(c1nccc(-c2cnn3ncccc23)n1)C1CC1 | binding | 1 µM | 73%
CN([C@@H]1CCc2c(CC(=O)O)c3cc(S(C)(=O)=O)ccc3n2C1)S(=O)(=O)c1ccc(F)cc1 | cell-free assay, competition with immobilised ligand | 1 µM | 84%
O=C(c1ccc(Nc2ncc(Cl)c(-c3cc4ccccc4s3)n2)cc1)N1CCC(N2CCCC2)CC1 | binding, competition with immobilised ligand | 1 µM | 64%
CC(=O)C1=C(C)N(c2cccc(C(F)(F)F)c2)C(=O)N[C@@H]1c1ccc(C#N)nc1 | cell-free assay, competition with immobilised ligand | 1 µM | 88.2%
CN(CCCC(F)(F)F)c1nccc(-c2cnn3ncccc23)n1 | binding | 1 µM | 94%
COc1cnc(Nc2cccc(S(N)(=O)=O)c2)nc1N1CCN(c2ccccc2)C(=O)C1 | binding, competition with immobilised ligand | 1 µM | 100%
CC1=C(C#N)[C@@H](c2ccc3[nH]nc(C)c3c2)C(C#N)=C(c2ccc(Cl)cc2)N1 | cell-free assay, competition with immobilised ligand | 1 µM | 100%
Cc1cnn2ncc(-c3ccnc(N(C)C)n3)c2c1 | binding | 1 µM | 100%
COc1ccc2c(c1)O[C@@H](c1ccc(OC)c(OC)c1)C[C@H]2NC(=O)C1(c2ccc3c(c2)OC(F)(F)O3)CC1 | cell-free assay, competition with immobilised ligand | 1 µM | 65%
CN(C)c1nccc(-c2cnc3ncccn23)n1 | binding | 1 µM | 100%
CCCCN(CCCC)C(=O)CN1C[C@H](c2cc(OC)c3c(c2)OCO3)[C@@H](C(=O)O)[C@@H]1CC(C)(C)CCC | cell-free assay, competition with immobilised ligand | 1 µM | 100%
O=C(Nc1c[nH]nc1C(=O)NC1CCNCC1)c1cc(F)cc(F)c1 | binding, competition with immobilised ligand | 1 µM | 82%
